Reference: ChEMBL document CHEMBL2010776, “Synthesis and structure elucidation of novel fused 1,2,4-triazine derivatives as potent inhibitors targeting CYP1A1 activity” (Bioorg Med Chem, 2012)

Assays:
CYP1A1 = target: T1, CYP1A1 (Rattus norvegicus, UniProt P00185); assay: Inhibition of CYP1A1 activity in rat liver microsomes using benzo[alpha]pyrene as substrate at 100 nmol after 10 mins by fluorescence analysis; set-up: species or system Microsome; settings: probe benzo[alpha]pyrene
T1 sequence (P00185 whole entry): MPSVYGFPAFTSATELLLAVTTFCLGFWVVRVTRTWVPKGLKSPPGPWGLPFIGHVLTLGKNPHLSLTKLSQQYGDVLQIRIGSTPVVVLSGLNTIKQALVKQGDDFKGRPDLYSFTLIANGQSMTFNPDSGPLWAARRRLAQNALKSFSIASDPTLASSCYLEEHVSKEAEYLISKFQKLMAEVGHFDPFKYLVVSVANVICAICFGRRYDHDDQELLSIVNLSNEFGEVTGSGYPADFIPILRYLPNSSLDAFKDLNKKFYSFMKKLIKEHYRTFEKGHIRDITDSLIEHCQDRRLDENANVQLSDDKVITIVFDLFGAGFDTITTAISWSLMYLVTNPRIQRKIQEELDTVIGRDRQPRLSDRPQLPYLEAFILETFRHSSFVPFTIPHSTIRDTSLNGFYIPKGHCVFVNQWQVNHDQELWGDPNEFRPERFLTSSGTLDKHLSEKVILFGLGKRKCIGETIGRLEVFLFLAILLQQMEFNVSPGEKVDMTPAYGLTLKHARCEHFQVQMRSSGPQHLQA
Summary of the method: (§1)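 AHH assay, 1 mL mix: 50 mM Tris–HCl pH 7.4, […], 100 nmol test compound, 0.1 mL microsomal protein (10 mg/mL) from PAH-induced rat liver (105,000 g pellet, resuspended in 0.1 M K phosphate pH 7.4). Started with 100 nmol benzo[a]pyrene, 37 °C 10 min, acetone stop; 3-OH-BaP hexane-extracted, fluorescence ex 396/em 522 nm; percent change in activity.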

Cytochrome P450 1A1 = target: T2, Cytochrome P450 1A1 (Rattus norvegicus, UniProt P00185); assay: Inhibition of CYP1A1 activity in rat liver microsomes using benzo[alpha]pyrene as substrate after 10 mins by fluorescence analysis; set-up: species or system Microsome; summary of the method: as §1
T2 sequence (P00185 whole entry): T1 sequence (P00185 whole entry)

Mus musculus [1] = assay: Acute toxicity in mouse assessed as tolerability up to 150 mg/kg, ip; assay type: organism-based; set-up: dose 150 mg/kg, route intraperitoneal; settings: in vivo
Summary of the method: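 Mice in groups of six; compound suspended in corn oil and given intraperitoneally at 1, 5, 10, 50 or 150 mg/kg; vehicle-only control group. Body weight recorded before dosing and on days 7 and 14 (termination).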

[2] = Toxicity in po dosed mouse; assay type: organism-based; settings: in vivo
Mus musculus [3] = assay: Acute toxicity in mouse assessed as tolerability up to 350 mg/kg, po; assay type: organism-based; set-up: dose 350 mg/kg, route oral; settings: in vivo

Row | inhibition at 10 min (CYP1A1) [%] | IC50 (Cytochrome P450 1A1) [nM] | SMILES | Activity (Mus musculus [1]) | LD50 [2] [mg/kg] | Activity (Mus musculus [3])
1 | 20.6 | 24.2 | CC(=O)N1N=C2N(N=C(Cc3ccccc3)C(=O)N2N(C(C)=O)C(C)=O)C1c1ccccc1 (stereo unspecified) |  |  | 
2 | 57.6 | 86.7 | COc1ccc(CC2=NN3C(=NN(C(C)=O)C3c3ccccc3)N(N(C(C)=O)C(C)=O)C2=O)cc1 (stereo unspecified) |  |  | 
3 | 51.5 | 9.71 | COc1ccc(C2N(C(C)=O)N=C3N2N=C(Cc2ccccc2)C(=O)N3N(C(C)=O)C(C)=O)cc1 (stereo unspecified) |  |  | 
4 | 48.2 | 10.4 | COc1ccc(CC2=NN3C(=NN(C(C)=O)C3(C)c3ccc(C)cc3)N(N(C(C)=O)C(C)=O)C2=O)cc1 (stereo unspecified) |  |  | 
5 | 37.9 | 13.2 | CC(=O)NN1C(=O)C(Cc2ccccc2)=NN2C1=NN(C(C)=O)C2(C)c1ccccc1 (stereo unspecified) |  |  | 
6 | 59.8 | 8.36 | COc1ccc(CC2=NN3C(=NN(C(C)=O)C3(C)c3ccccc3)N(NC(C)=O)C2=O)cc1 (stereo unspecified) |  |  | 
7 | 75.6 | 6.62 | CC(=O)NN1C(=O)C(Cc2ccccc2)=NN2C1=NN(C(C)=O)C2(C)c1ccc(C)cc1 (stereo unspecified) |  |  | 
8 | 64.6 | 7.74 | CC(=O)N1C(=O)C2(c3ccccc31)N(C(C)=O)N=C1N(N(C(C)=O)C(C)=O)C(=O)C(Cc3ccccc3)=NN12 (stereo unspecified) |  |  | 

Row | SMILES | inhibition at 10 min (CYP1A1) [%] | IC50 (Cytochrome P450 1A1) [nM] | Activity (Mus musculus [1]) | LD50 [2] [mg/kg] | Activity (Mus musculus [3])
9 | Nn1c(N/N=C2\C(=O)Nc3ccccc32)nnc(Cc2ccccc2)c1=O | 92.2 | 5.42 | Non-toxic | > 350 | Non-toxic
10 | COc1ccc(Cc2nnc(N/N=C3\C(=O)Nc4ccccc43)n(N)c2=O)cc1 | 90.5 | 5.53 | Non-toxic | > 350 | Non-toxic
11 | COc1ccc(CC2=NN3C(=NN(C(C)=O)C34C(=O)N(C(C)=O)c3ccccc34)N(N(C(C)=O)C(C)=O)C2=O)cc1 (stereo unspecified) | 81.5 | 61.4 | Non-toxic | > 350 | Non-toxic
12 | CC(=O)NN1C(=O)C(Cc2ccccc2)=NN2C1=NN(C(C)=O)C2(C)c1ccc(Cl)cc1 (racemic) | 87.9 | 5.69 | Non-toxic | > 350 | Non-toxic
